From ChEMBL document CHEMBL4368889, “Synthesis and evaluation of novel purple acid phosphatase inhibitors” (Medchemcomm, 2019)

Tests used:
[1] = biological target: T1, Fe(3+)-Zn(2+) purple acid phosphatase (Phaseolus vulgaris) (UniProt P80366); experiment: Competitive inhibition of red kidney bean PAP using pNPP as substrate by UV-vis spectrophotometric analysis
T1 sequence (whole entry): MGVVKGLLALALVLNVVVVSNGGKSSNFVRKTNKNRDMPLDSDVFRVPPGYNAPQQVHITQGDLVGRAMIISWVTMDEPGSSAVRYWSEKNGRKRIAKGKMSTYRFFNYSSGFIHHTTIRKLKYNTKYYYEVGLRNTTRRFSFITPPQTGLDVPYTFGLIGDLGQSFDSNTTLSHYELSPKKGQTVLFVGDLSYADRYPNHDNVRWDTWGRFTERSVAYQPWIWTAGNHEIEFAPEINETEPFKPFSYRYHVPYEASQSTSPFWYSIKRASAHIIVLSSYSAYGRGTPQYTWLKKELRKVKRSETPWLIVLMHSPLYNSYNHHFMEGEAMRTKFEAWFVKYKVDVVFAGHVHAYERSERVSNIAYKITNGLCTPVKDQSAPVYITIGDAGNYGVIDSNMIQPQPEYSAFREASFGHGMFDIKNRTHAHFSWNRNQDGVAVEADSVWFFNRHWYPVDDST
Procedure, shortened: (§1)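 Red kidney bean (Phaseolus vulgaris) PAP purified from the beans and used at 7.4 nM. Assays ran at pH 4.9 in 0.1 M sodium acetate with 25% DMSO, at 25 °C. Substrate was pNPP at 1, 3, 5, 7.5, 10 and 12.5 mM, with inhibitor at 50–300 μM. Product formation was read at 405 nm. Kic and Kiuc came from non-linear regression to the general inhibition equation.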

Sus scrofa = species on record: Sus scrofa; experiment: Uncompetitive inhibition of fully reduced pig PAP using pNPP as substrate by UV-vis spectrophotometric analysis
Procedure, shortened: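 Pig PAP purified from the uterine fluid of a pregnant sow. Assays ran at pH 4.9 in 0.1 M sodium acetate with 25% DMSO, at 25 °C. pNPP was 1–12.5 mM (six levels) and inhibitor 50–300 μM. Rates were read at 405 nm. Kiuc came from a general inhibition equation fit.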

[2] = biological target: T2, Fe(3+)-Zn(2+) purple acid phosphatase (Phaseolus vulgaris, UniProt P80366); experiment: Inhibition of red kidney bean PAP
T2 sequence (P80366 whole entry): T1 sequence (whole entry)
Procedure, shortened: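 PAP purified from Phaseolus vulgaris beans, used at 7.4 nM in 0.1 M sodium acetate pH 4.9 with 25% DMSO at 25 °C. pNPP substrate at 1, 3, 5, 7.5, 10 and 12.5 mM, inhibitor 50–300 μM. Product formation read at 405 nm. Kic and Kiuc came from a non-linear regression to the general inhibition equation.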

[3] = Inhibition of pig PAP; parameters: species or system Sus scrofa
[4] = biological target: T1, Fe(3+)-Zn(2+) purple acid phosphatase (Phaseolus vulgaris); experiment: Uncompetitive inhibition of red kidney bean PAP using pNPP as substrate by UV-vis spectrophotometric analysis; procedure, shortened: as §1

Compound	Kic [1]	Kiuc (Sus scrofa)	Ki [2]	Ki [3]	Kiuc [4]
Cc1ccc(Cn2cc(C(=O)O)nn2)cc1	951 µM	76 µM			
O=C(O)c1cn(Cc2ccc(Cl)cc2)nn1	1070 µM	103 µM			
O=C(O)c1cn(Cc2ccccc2Cl)nn1	438 µM	276 µM			
O=P(O)(O)O [PHOSPHORIC ACID]			2000 µM	2000 µM	
CC(=O)c1sc(C)nc1-c1ccc(C)cc1			340 µM	42 µM	
O=C(O)c1cn(Cc2ccccc2)nn1		23 µM			963 µM
O=C(O)c1cn(Cc2cccc3ccccc23)nn1	2280 µM	184 µM			
VANADATE ION			30 µM	40 µM	
COc1ccc(Cn2cc(C(=O)O)nn2)cc1		48 µM			
